Laboratory results: ChEMBL document CHEMBL1122783, “Synthesis of 2-(2,3-dihydro-2-oxo-1,3,4-oxadiazol-5-yl) benzo heterocycles. A novel series of orally active antiallergic agents” (J Med Chem, 1984)

Key:
[1] = species: Rattus norvegicus; experiment: Concentration required to inhibit antigen-induced release of histamine (AIR) by 50% from rat peritoneal mast cells (RMC) (in vitro).; format: functional, cell-based
Procedure, shortened: (§1)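 Rat peritoneal mast cells passively sensitized in vitro with rat anti-ovalbumin serum; compounds dissolved in Me2SO (final 0.17%). Antigen-induced and spontaneous (no antigen) histamine release measured after 15-min incubation; released and residual extracted histamine determined fluorometrically on an AutoAnalyzer.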

[2] = species: Rattus norvegicus; experiment: Concentration required to inhibit antigen-induced release of histamine (AIR) by 50% from rat peritoneal mast cells (RMC) (in vitro); f = Stimulation of AIR; format: functional, cell-based; procedure, shortened: as §1
[3] = test system: Rattus norvegicus; experiment: Inhibition of IgE-mediated passive cutaneous anaphylaxis (PCA) by 50% in rat dosed perorally; settings: po
[4] = species: Rattus norvegicus; experiment: Concentration required to inhibit antigen-induced release of histamine (AIR) by 50% from rat peritoneal mast cells (RMC) (in vitro); format: functional, cell-based; settings: Mast cell, read-out: I-50; procedure, shortened: as §1

Structure (SMILES)	IC50 [4]	ED50 [3]	further results
CCOC(=O)n1nc(-c2nc3ccccc3o2)oc1=O	–	–	I-50 [1]: Stimulation of AIR
Cn1nc(-c2nc3ccccc3o2)oc1=O	–	–	I50 [2]: Stimulation of AIR
O=C([O-])c1cc(=O)c2c(OCC(O)COc3cccc4oc(C(=O)[O-])cc(=O)c34)cccc2o1.[Na+].[Na+] [CROMOLYN SODIUM]	3000 nM	6 mg/kg	–
CCOC(=O)n1nc(-c2nc3cc(C)ccc3n2C)oc1=O	–	–	I-50 [1]: Stimulation of AIR
CCOC(=O)Cn1nc(-c2nc3ccccc3o2)oc1=O	–	–	I-50 [1]: Stimulation of AIR
O=C(/C=C/c1ccccc1)n1nc(-c2nc3ccccc3o2)oc1=O	15000 nM	–	–
CCOC(=O)n1nc(-c2nc3ccccc3n2C)oc1=O	–	–	I-50 [1]: Stimulation of AIR
CC1=C(c2nnc(O)o2)Cc2ccccc21	–	> 100 mg/kg	I-50 [1]: Stimulation of AIR
Cn1c(-c2n[nH]c(O)n2)nc2ccccc21	–	–	I-50 [2]: Stimulation of AIR
CC(=O)n1nc(-c2nc3ccccc3n2C)oc1=O	500 nM	–	–
Oc1nnc(-c2cc3cc(Cl)ccc3[nH]2)o1	–	9 mg/kg	–
CCOC(=O)n1nc(-c2nc3ccc(C)cc3o2)oc1=O	–	–	I-50 [1]: Stimulation of AIR

Second part, led by results:

IC50 [4]	Structure (SMILES)	ED50 [3]	further results
1200 nM	Oc1nnc(-c2nc3ccccc3o2)o1	3 mg/kg	–
1400 nM	CC(=O)n1nc(-c2nc3ccccc3o2)oc1=O	–	–
6000 nM	Cc1ccc2c(c1)nc(-c1nnc(O)o1)n2C	5 mg/kg	–
900 nM	Cn1c(-c2nnc(O)o2)nc2ccccc21	1 mg/kg	–
200 nM	Oc1nnc(-c2sc3ccccc3c2Cl)o1	> 125 mg/kg	–
300 nM	COC(=O)c1cc(OC)c2oc(-c3nnc(O)o3)nc2c1	9 mg/kg	–
5000 nM	Cc1ccc2nc(-c3nnc(O)o3)oc2c1	2 mg/kg	–
60000 nM	Oc1n[nH]c(-c2nc3ccccc3o2)n1	–	–
1000 nM	Cc1cccc2oc(-c3nnc(O)o3)nc12	–	–
400 nM	Cc1ccc2oc(-c3nnc(O)o3)nc2c1	2 mg/kg	–
1500 nM	Oc1nnc(-c2cc3ccccc3o2)o1	2 mg/kg	–
350 nM	Oc1nnc(-c2nc3cc(Cl)ccc3o2)o1	16 mg/kg	–
33000 nM	Oc1nnc(-c2cc3ccccc3[nH]2)o1	–	–
1000 nM	CCOC(=O)c1ccc2oc(-c3nnc(O)o3)nc2c1	–	–
